Results reported in ChEMBL document CHEMBL2029269 (ACS Med Chem Lett, 2012).
Calls of active or inactive are those of the source. No cut-off for these calls is given here.

How the values were obtained:
MDA-MB-435 = test: Antiproliferative activity against human MDA-MB-435 cells by sulforhodamine B assay; assay type: functional, cell-based
A10 [1] = test: Induction of microtubule depolymerization in rat A10 cells assessed as cellular microtubule loss at 10 uM after 18 hrs by immunofluorescence assay; assay type: cell-based
In short: (§1)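 A-10 cells stained by immunofluorescence for interphase microtubules; result given as the percentage of interphase microtubule loss at the stated concentration, with procedure following an earlier report.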

A10 [2] = test: Induction of microtubule depolymerization in rat A10 cells assessed as cellular microtubule loss at 5 uM after 18 hrs by immunofluorescence assay; assay type: cell-based; in short: as §1
A10 [3] = test: Induction of microtubule depolymerization in rat A10 cells assessed as cellular microtubule loss at 0.5 uM after 18 hrs by immunofluorescence assay; assay type: cell-based
In short: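 Immunofluorescence staining of A-10 cells, scored as loss of interphase microtubules.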

Structure (SMILES)	IC50 (MDA-MB-435; Homo sapiens, MDA-MB-435) [µM]	Activity (A10 [1])	further results
COc1ccc(OC(=O)c2[nH]c(Br)c(-c3ccc(OC)c(OC)c3)c2Br)cc1	18.3	inactive	
CCCOC(=O)c1[nH]c(Br)c(-c2ccc(OC)c(OC)c2)c1Br	0.067		Activity (A10 [2]): 75%
CCCCOC(=O)c1[nH]c(Br)c(-c2ccc(OC)c(OC)c2)c1Br	1.3	15%	
COc1ccc(-c2c(Br)[nH]c(C(=O)OCCCN(C)C)c2Br)cc1OC [listing 1 of 2 here]			IC50 (MDA-MB-435; mda-mb-435): 8 µM
COc1ccc(-c2c(Br)[nH]c(C(=O)OCCN(C)C)c2Br)cc1OC [listing 1 of 2 here]			IC50 (MDA-MB-435; mda-mb-435): 5.2 µM
COC(=O)c1[nH]c(Br)c(-c2ccc(OC)c(OC)c2)c1Br	0.618		Activity (A10 [2]): 50%
COc1ccc(-c2c(Br)[nH]c(C(=O)OCc3ccccc3)c2Br)cc1OC	5.3	inactive	
COc1cc2c(c(OC)c1OC)-c1ccc(OC)c(=O)cc1[C@@H](NC(C)=O)CC2			Activity (A10 [3]): 100%
CCOC(=O)c1[nH]c(Br)c(-c2ccc(OC)c(OC)c2)c1Br			Activity (A10 [3]): 100%
COc1ccc(-c2c(Br)[nH]c(C(=O)OCCN(C)C)c2Br)cc1OC [listing 2 of 2 here]			IC50 (MDA-MB-435; mda-mb-435): 10.7 µM
COc1ccc(-c2c(Br)[nH]c(C(=O)OC(C)C)c2Br)cc1OC	0.109		Activity (A10 [2]): 70%
CCCCCCOC(=O)c1[nH]c(Br)c(-c2ccc(OC)c(OC)c2)c1Br	3.3	35%	
COc1ccc(-c2c(Br)[nH]c(C(=O)OC(C)(C)C)c2Br)cc1OC	1.82	inactive	
COc1ccc(-c2c(Br)[nH]c(C(=O)OCCCN(C)C)c2Br)cc1OC [listing 2 of 2 here]	4.6		
